# Assay results taken from ChEMBL document CHEMBL3124918, “Optimization of peptides that target human thymidylate synthase to inhibit ovarian cancer cell growth” (2014).
# Activity calls are given as the source filed them. The rule behind the calls is not given here. Non-standard residues stand in square brackets, D forms with d. Residues, ends and D or L forms follow the SMILES beside them.
# Key:
# [1] = Upregulation of thymidylate synthase total protein level in 13-fold cisplatin-resistant human C13 cells at 5 uM after 48 hrs by Western blotting analysis; assay type: functional, cell-based
# 2008 [2] = experiment: Upregulation of thymidylate synthase total protein level in human 2008 cells at 5 uM after 48 hrs by Western blotting analysis; assay type: functional, cell-based
# [3] = target: Thymidylate synthase (Homo sapiens) (UniProt P04818); experiment: Inhibition of human thymidylate synthase using dUMP as substrate at 75 uM after 1 hr by UV-vis spectrophotometric analysis in presence of mTHF relative to control
# Procedure, shortened: (§1)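 Purified hTS, concentration by UV-vis (ε280 = 89 000 M−1 cm−1), preincubated 1 h with peptide in phosphate buffer pH 6.9 at 25 °C. Reaction in 50 mM TES pH 7.4 with 25 mM MgCl2, 6.5 mM HCHO, 1 mM EDTA, 75 mM βME, 0.6 mM dUMP, 0.15 mM mTHF. A340 followed 3 min. I% versus enzyme-alone control, mean ± SEM, n = 3.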
# 2008 [4] = experiment: Cytotoxicity against human 2008 cells assessed as cell survival at 10 uM after 72 hrs by crystal violet staining-based spectrophotometric analysis relative to control; conditions: Homo sapiens, 2008, 72 h, read-out: Survival
# [5] = Cytotoxicity against 10-fold cisplatin-resistant human A2780C/P cells cell survival at 10 uM after 72 hrs by crystal violet staining-based spectrophotometric analysis relative to control; conditions: A2780cisR, read-out: Survival
# A2780 = experiment: Cytotoxicity against human A2780 cells assessed as cell survival at 10 uM after 72 hrs by crystal violet staining-based spectrophotometric analysis relative to control; conditions: A2780, 72 h, read-out: Survival
# [6] = Cytotoxicity against 13-fold cisplatin-resistant human C13 cells cell survival at 10 uM after 72 hrs by crystal violet staining-based spectrophotometric analysis relative to control; conditions: C13, 72 h, read-out: Survival
# [7] = target: Thymidylate synthase (Homo sapiens) (UniProt P04818); experiment: Inhibition of human thymidylate synthase using dUMP as substrate at 50 uM after 1 hr by UV-vis spectrophotometric analysis in presence of mTHF relative to control; procedure, shortened: as §1
# Sequence of Thymidylate synthase (Homo sapiens) (P04818 2-313 limits assumed): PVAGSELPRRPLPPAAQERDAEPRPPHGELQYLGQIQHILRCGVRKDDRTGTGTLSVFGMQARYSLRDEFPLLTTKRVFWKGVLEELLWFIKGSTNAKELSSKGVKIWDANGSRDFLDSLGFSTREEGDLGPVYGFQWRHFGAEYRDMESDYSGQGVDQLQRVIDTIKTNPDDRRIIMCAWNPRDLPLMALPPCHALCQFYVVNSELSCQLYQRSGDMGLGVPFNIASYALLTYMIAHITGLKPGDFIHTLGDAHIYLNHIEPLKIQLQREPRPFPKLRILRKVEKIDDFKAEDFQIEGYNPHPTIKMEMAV
compound,measurement,setting,value
O=c1[nH]cc(F)c(=O)[nH]1,Activity,[1],Active
same,Activity,2008 [2],Active
CC(C)C[C@H](N)C(=O)N[C@@H](CO)C(=O)N[C@@H](CS)C(=O)N[C@@H](CCC(N)=O)C(=O)O (H-LSCQ-OH),inhibition,[3],59%
CC(C)C[C@H](NC(=O)[C@@H](CCC(N)=O)NC(=O)[C@H](CS)NC(=O)[C@H](CO)NC(=O)[C@@H](N)CC(C)C)C(=O)N[C@@H](Cc1ccc(O)cc1)C(=O)N[C@@H](CCC(N)=O)C(=O)N[C@@H](CCCNC(=N)N)C(=O)O (H-LSC[dQ]LYQR-OH),viability at 10 µM,2008 [4],< 50%
same,viability at 10 µM,[5],25%
same,viability at 10 µM,A2780,< 50%
same,viability at 10 µM,[6],25%
H-CQLYQ-OH,inhibition,[3],52%
H-SCQLYQR-OH,inhibition,[7],54%
H-LSCQLYAR-OH,inhibition,[7],60%
H-LSCQLYQ-OH,inhibition,[3],56%
